Data reported in ChEMBL document CHEMBL1148531, “The discovery of new 11beta-hydroxysteroid dehydrogenase type 1 inhibitors by common feature pharmacophore modeling and virtual screening” (J Med Chem, 2006).
The source made the active and inactive calls. No cut-off for these calls is given here.

Experiments:
[1] = target: T1, 11-beta-hydroxysteroid dehydrogenase type 2 (Homo sapiens, UniProt P80365); test: Inhibition of human recombinant 11betaHSD2 transfected in intact HEK293 cells; type: cell-based
T1 sequence (P80365 whole entry): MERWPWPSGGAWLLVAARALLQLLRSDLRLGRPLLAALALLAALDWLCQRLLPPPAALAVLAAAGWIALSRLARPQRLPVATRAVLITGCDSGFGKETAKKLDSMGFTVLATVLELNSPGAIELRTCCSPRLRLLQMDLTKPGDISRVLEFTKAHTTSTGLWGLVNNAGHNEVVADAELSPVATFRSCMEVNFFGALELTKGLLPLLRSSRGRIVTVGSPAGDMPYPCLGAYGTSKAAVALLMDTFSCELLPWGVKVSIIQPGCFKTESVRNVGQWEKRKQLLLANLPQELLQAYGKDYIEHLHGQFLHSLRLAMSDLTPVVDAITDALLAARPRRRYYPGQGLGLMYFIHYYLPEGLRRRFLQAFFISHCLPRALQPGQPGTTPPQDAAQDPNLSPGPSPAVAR

[2] = target: T2, 11-beta-hydroxysteroid dehydrogenase 1 (Homo sapiens, UniProt P28845); test: Inhibition of human recombinant 11-beta-HSD1 expressed in HEK293 cells at 10 uM; type: cell-based; parameters: scale not given: the % may be the effect or the level left
Procedure, shortened: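 Lysates of HEK-293 cells expressing human 11β-HSD1; conversion of 200 nM tritiated cortisone with 500 µM NADPH, test compound at 10 µM; percent inhibition reported.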
Target sequence in this assay (P28845 whole entry, looked up): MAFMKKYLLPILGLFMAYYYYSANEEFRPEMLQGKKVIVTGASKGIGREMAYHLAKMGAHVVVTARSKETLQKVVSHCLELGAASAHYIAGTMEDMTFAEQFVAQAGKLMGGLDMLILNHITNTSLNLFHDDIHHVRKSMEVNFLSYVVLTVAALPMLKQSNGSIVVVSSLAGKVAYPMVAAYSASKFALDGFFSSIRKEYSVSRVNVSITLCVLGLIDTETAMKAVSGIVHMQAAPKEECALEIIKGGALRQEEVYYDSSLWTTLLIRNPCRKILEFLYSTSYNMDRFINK

[3] = target: T2, 11-beta-hydroxysteroid dehydrogenase 1; test: Inhibition of human recombinant 11-beta-HSD1 transfected in intact HEK293 cells; type: cell-based
Procedure, shortened: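 HEK-293 cells cotransfected (calcium phosphate) with 11β-HSD1 and H6PDH plasmids, replated after 6 h at 30000 cells/well in steroid-free DMEM for 18 h. Inhibitor 50 nM–20 µM final with 200 nM radiolabeled cortisone, 90 min at 37 °C; stopped with excess unlabeled steroids in methanol, TLC, scintillation counting. Mean ± SD, at least four experiments.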
Target sequence in this assay (P28845 whole entry): as the sequence (P28845 whole entry, looked up) above

[4] = target: T3, 17-beta-hydroxysteroid dehydrogenase type 1 (Homo sapiens, UniProt P14061); test: Inhibition of human recombinant 17betaHSD1 expressed in HEK293 cells; type: cell-based
T3 sequence (P14061 whole entry): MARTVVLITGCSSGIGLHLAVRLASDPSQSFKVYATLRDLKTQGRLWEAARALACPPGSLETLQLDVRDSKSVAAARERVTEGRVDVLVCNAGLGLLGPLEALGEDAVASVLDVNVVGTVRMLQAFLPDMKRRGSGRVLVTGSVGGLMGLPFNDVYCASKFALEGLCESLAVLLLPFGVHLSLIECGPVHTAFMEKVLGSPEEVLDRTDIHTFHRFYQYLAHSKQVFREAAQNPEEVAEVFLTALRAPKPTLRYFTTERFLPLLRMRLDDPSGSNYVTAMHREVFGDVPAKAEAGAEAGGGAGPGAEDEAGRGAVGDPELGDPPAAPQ
Procedure, shortened: (§1)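 Lysates of HEK-293 cells expressing human recombinant enzyme; inhibitor 50 nM–30 µM final, DMSO ≤0.1%. 11β-HSD1: 200 nM [1,2,6,7-3H]cortisone, 500 µM NADPH. 17β-HSD1: 200 nM radiolabeled estrone, 500 µM NADPH. 17β-HSD2: 200 nM radiolabeled estradiol, 500 µM NADP+. IC50 by nonlinear regression, first-order kinetics; mean ± SD, at least four experiments.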

HEK293 = test: Cytotoxicity against HEK293 cells upto 40 uM by MTT assay; type: functional, cell-based; settings: Homo sapiens
Procedure, shortened: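 HEK-293 cells on poly-D-lysine-coated wells exposed 4 h at 37 °C to 40 µM compound, then fresh medium with 0.5 mg/mL MTT; formazan dissolved in DMSO, absorbance A570 − A690. Controls: chloroform 1% v/v and NaOH 50 mM.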

[5] = target: T4, 17-beta-hydroxysteroid dehydrogenase type 2 (Homo sapiens, UniProt P37059); test: Inhibition of human recombinant 17-beta-HSD2 expressed in HEK293 cells; type: cell-based; procedure, shortened: as §1
T4 sequence (P37059 whole entry): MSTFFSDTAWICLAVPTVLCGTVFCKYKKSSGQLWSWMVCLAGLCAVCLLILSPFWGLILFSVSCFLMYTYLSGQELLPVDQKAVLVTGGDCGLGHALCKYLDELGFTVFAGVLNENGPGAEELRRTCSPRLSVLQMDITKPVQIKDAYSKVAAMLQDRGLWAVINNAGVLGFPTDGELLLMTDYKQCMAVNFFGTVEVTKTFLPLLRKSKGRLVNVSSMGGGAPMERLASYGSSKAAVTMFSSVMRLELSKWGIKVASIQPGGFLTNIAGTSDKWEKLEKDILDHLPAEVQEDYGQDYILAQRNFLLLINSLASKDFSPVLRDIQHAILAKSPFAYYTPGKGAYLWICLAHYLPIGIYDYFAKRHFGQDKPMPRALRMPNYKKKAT

[6] = target: Mineralocorticoid receptor (Homo sapiens) (UniProt P08235); test: Inhibition of MR-mediated transactivation of galactosidase reporter gene in HEK293 cells
[7] = target: T5, 11-beta-hydroxysteroid dehydrogenase 1 (Mus musculus, UniProt P50172); test: Inhibition of 11-beta-HSD1-dependent cortisone conversion to cortisol in mouse intact C2C12 cells; type: functional, cell-based
Procedure, shortened: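 Differentiation: confluent C2C12 myoblasts kept 7 days in DMEM with 2% horse serum to form myotubes. Day-7 myotubes incubated 1 h at 37 °C with 200 nM radiolabeled cortisone and varying inhibitor (formation linear over 15–60 min). Steroids extracted from medium with ethyl acetate, separated by TLC, conversion by scintillation counting.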

[8] = target: T5, 11-beta-hydroxysteroid dehydrogenase 1; test: Inhibition of 11-beta-HSD1-dependent cortisone conversion to cortisol in mouse intact 3T3 L1 cells; type: functional, cell-based
Procedure, shortened: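 3T3-L1 preadipocytes grown to confluence, held 48 h, differentiated 48 h (0.25 mM IBMX, 0.5 µM dexamethasone, 1 µg/mL insulin), then insulin medium 72 h, then insulin-free. Adipocytes incubated 45 min at 37 °C with 200 nM radiolabeled cortisone plus inhibitor at various concentrations. Medium steroids extracted, separated by TLC, scintillation counted.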

Glucocorticoid receptor = target: T6, Glucocorticoid receptor (Homo sapiens, UniProt P04150); test: Inhibition of GR-mediated transactivation of galactosidase reporter gene in HEK293 cells in absence of 11betaHSD1; type: functional, cell-based
T6 sequence (P04150 whole entry): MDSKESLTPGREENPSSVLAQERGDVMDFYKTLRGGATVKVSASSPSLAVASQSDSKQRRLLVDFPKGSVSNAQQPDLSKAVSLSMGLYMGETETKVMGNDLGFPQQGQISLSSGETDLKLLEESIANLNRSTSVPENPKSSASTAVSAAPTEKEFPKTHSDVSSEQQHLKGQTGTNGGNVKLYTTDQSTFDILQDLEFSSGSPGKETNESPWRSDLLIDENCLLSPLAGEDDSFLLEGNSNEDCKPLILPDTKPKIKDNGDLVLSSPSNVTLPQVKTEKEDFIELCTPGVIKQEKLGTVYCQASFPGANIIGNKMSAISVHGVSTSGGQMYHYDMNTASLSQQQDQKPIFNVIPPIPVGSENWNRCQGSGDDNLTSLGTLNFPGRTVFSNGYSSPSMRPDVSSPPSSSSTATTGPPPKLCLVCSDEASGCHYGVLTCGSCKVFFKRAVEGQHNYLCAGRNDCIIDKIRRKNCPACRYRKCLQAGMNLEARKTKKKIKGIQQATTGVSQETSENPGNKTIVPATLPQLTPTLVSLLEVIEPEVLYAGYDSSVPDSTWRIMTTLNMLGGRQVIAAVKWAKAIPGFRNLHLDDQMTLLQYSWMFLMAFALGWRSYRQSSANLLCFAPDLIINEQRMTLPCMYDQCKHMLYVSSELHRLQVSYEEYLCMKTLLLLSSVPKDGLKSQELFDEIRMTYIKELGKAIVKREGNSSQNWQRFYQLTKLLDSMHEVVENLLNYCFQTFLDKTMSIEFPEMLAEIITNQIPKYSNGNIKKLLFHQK
Procedure, shortened: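 HEK-293 cells transfected with pMMTV-LacZ, pCMV-LUC and GR plus empty pcDNA3 (no 11β-HSD1/H6PDH). After 6 h, washed into steroid-free medium, then 24 h with 100 nM cortisol and graded inhibitor. β-Galactosidase normalized to luciferase, as % of steroid-only control. Four independent experiments, means ± SD.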

[9] = target: T7, Mineralocorticoid receptor (Homo sapiens, UniProt P08235); test: Antagonist activity against MR; type: functional
T7 sequence (P08235 whole entry): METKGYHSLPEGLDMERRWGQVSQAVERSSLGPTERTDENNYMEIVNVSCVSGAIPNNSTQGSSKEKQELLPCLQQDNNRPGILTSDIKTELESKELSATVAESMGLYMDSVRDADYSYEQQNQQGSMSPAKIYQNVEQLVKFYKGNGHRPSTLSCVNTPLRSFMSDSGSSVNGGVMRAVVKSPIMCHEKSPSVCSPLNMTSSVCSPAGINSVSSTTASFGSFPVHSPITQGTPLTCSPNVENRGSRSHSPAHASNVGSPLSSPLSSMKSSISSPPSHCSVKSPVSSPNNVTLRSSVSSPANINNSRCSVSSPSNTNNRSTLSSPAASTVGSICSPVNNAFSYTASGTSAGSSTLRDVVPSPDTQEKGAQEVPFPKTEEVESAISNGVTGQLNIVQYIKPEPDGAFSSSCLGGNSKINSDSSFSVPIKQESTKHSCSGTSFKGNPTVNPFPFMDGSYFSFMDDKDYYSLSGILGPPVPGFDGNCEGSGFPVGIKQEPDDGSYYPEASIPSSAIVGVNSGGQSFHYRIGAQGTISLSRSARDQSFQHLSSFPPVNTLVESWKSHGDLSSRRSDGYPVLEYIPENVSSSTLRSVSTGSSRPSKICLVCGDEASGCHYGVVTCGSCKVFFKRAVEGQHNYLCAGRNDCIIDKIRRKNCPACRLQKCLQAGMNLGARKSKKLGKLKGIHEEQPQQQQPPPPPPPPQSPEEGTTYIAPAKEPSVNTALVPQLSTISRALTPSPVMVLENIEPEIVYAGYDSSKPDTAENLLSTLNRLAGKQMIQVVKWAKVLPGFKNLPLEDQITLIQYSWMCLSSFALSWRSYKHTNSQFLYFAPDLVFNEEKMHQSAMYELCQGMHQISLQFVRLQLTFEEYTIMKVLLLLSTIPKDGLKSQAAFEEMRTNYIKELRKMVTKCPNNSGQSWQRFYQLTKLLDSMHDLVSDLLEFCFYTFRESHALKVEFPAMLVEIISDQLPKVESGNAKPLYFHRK
Procedure, shortened: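 HEK-293 cells on poly-L-lysine-coated wells, transfected with pMMTV-LacZ reporter, pCMV-LUC control and MR expression vector plus empty pcDNA3. […] Four independent experiments, means ± SD.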

T5 sequence (P50172 whole entry): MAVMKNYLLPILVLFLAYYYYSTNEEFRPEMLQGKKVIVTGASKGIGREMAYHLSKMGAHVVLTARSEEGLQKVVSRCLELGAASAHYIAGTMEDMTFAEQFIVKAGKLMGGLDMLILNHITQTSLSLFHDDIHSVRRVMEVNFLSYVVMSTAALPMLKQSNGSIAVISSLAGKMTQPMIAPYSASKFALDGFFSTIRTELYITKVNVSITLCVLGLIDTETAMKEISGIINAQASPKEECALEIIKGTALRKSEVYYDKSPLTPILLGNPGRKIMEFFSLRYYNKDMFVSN

Row | Structure (SMILES) | IC50 [1] [µM] | Activity [2] [%] | IC50 [3] [µM] | IC50 [4] [µM] | Activity (HEK293) | IC50 [5] [µM] | Activity [6] | IC50 [7] [µM] | IC50 [8] [µM] | IC50 (Glucocorticoid receptor) [µM] | IC50 [9] [µM]
1 | CC1(C)[C@@H](N)CC[C@]2(C)[C@H]3C(=O)C=C4[C@@H]5C[C@@](C)(C(=O)O)CC[C@]5(C)CC[C@@]4(C)[C@]3(C)CC[C@@H]12 | 6.04 | > 70 | 1.02 | > 30 | Not toxic |  |  |  |  |  | 
2 | C[C@H]1C[C@@]2(C)CC[C@](C)(C(=O)N[C@H](Cc3ccccc3)C(=O)O)C[C@@]2(C)C2=CC(=O)[C@@H]3[C@@]4(C)CC[C@H](O)C(C)(C)[C@@H]4CC[C@@]3(C)[C@@]21C |  | > 70 |  | > 30 | Not toxic | 23.6 |  |  |  |  | 
3 | C[C@]12CCC(=O)C=C1CC[C@@H]1[C@@H]2C(=O)C[C@@]2(C)[C@H]1CC[C@]2(O)C(=O)CO |  |  |  |  |  |  | inactive |  |  |  | 
4 | COc1ccc(CCNC(=O)C23CCC(C)(C(=O)C2=O)C3(C)C)cc1OC (centres undefined) |  | > 70 | 5.21 | 20.2 | Not toxic |  |  | 4.17 | 3.9 |  | 
5 | CC(=O)O[C@H]1CC[C@]2(C)[C@H]3C(=O)C=C4[C@@H]5C[C@@](C)(C(=O)O)CC[C@]5(C)CC[C@@]4(C)[C@]3(C)CC[C@H]2C1(C)C [ACETOXOLONE] |  | > 70 |  | 18.8 | Not toxic | 3.78 |  |  |  |  | 
6 | CC(=O)OC1CC[C@]2(C)C3=C(C(=O)C[C@H]2C1(C)C)[C@]1(C)CCC(C(C)CCC(=O)O)[C@@]1(C)CC3=O (some centres undefined) |  | > 70 |  |  | Not toxic |  |  |  |  | 11.8 | 21
7 | COC(=O)[C@@]1(C)CC[C@]2(C)CC[C@]3(C)C(=CC(=O)[C@@H]4[C@@]5(C)CC[C@H](Oc6ccccc6C(=O)O)C(C)(C)[C@@H]5CC[C@]43C)[C@@H]2C1 | 48 | > 70 | 3.84 |  | Not toxic | 10.3 |  |  |  |  | 
